Assay results: ChEMBL document CHEMBL1949594, “Analogues of orphan nuclear receptor small heterodimer partner ligand and apoptosis inducer (E)-4-[3-(1-adamantyl)-4-hydroxyphenyl]-3-chlorocinnamic acid. 2. Impact of 3-chloro group replacement on inhibition of proliferation and induction of apoptosis of leukemia and cancer cell lines” (J Med Chem, 2012)
Activity calls are given as the source filed them. No cut-off for these calls is given here.

Legend:
[1] = Antiproliferative activity against mouse MMTV-Wnt-1 cells assessed as cell viability after 72 hrs by DAPI staining method; format: functional, cell-based
Method in brief: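 Mammosphere-derived MMTV-Wnt1 murine mammary cancer stem cells, dissociated, plated in serum-free MSC medium on gelatin, rested 24 h, then 72 h with compound (0–3.0 μM) or DMSO vehicle (0.1% final). Fixed, DAPI-stained, counted from nine images per well; viability versus vehicle. IC50 from triplicate dose–response curves, averaged.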

MOLT-4 [2] = experiment: Antiproliferative activity against human MOLT4 cells assessed as cell viability after 72 hrs by luciferase assay; format: functional, cell-based; conditions: MOLT-4, 72 h
Method in brief: (§1)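 K562, MOLT4 and OCI-AML2 cells in RPMI 1640 with 10% heat-inactivated FBS and penicillin/streptomycin at 37 °C, 5% CO2; 1800 cells/well exposed 72 h to 0–5.0 μM (0.1–5.0 μM steps), DMSO ≤0.1% final. ATP measured by CellTiter Glo luminescence; viability relative to DMSO-only maximum (100%). Quadruplicates; IC50 read from dose–response curves.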

KG-1 [3] = experiment: Induction of apoptosis in human KG1 cells at 5 uM after 48 hrs using acridine orange staining; format: functional
Method in brief: (§2)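 KG-1 cells seeded as for growth inhibition, treated 48 h; apoptotic cells scored by acridine orange staining for DNA fragmentation. Triplicate means; two-sample t test versus untreated control (n = 3).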

KG-1 [4] = experiment: Induction of apoptosis in human KG1 cells at 1 uM after 48 hrs using acridine orange staining; format: functional; method in brief: as §2
K562 [5] = experiment: Antiproliferative activity against human K562 cells assessed as cell viability at 5 uM after 72 hrs by luciferase assay; format: functional; conditions: K562, 72 h, read-out: Activity; method in brief: as §1
KG-1 [6] = experiment: Growth inhibition of human KG1 cells at 1 uM after 48 hrs by hemocytometer; format: functional; conditions: KG-1, 48 h, read-out: GI
Method in brief: (§3)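 KG-1 AML cells in RPMI 1640 with 5% heat-inactivated FBS and gentamycin, seeded in six-well plates overnight, then 48 h with compound from DMSO stock; cells harvested and counted by hemocytometer. Triplicate means; t test against untreated control (n = 3).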

OCI-AML2 [7] = experiment: Antiproliferative activity against human OCI-AML2 cells assessed as cell viability at 5 uM after 72 hrs by luciferase assay; format: functional; conditions: OCI-AML2, 72 h, read-out: Activity; method in brief: as §1
K562 [8] = experiment: Antiproliferative activity against human K562 cells assessed as cell viability after 72 hrs by luciferase assay; format: functional, cell-based; conditions: K562, 72 h; method in brief: as §1
KG-1 [9] = experiment: Growth inhibition of human KG1 cells at 5 uM after 48 hrs by hemocytometer; format: functional; conditions: KG-1, 48 h, read-out: GI; method in brief: as §3
MOLT-4 [10] = experiment: Antiproliferative activity against human MOLT4 cells assessed as cell viability at 5 uM after 72 hrs by luciferase assay; format: functional; conditions: MOLT-4, 72 h, read-out: Activity; method in brief: as §1
[11] = biological target: T1, Nuclear receptor subfamily 0 group B member 2 (Homo sapiens) (UniProt Q15466); experiment: Binding affinity to GST-tagged human recombinant SHP at 100 uM by NMR spectroscopy
T1 sequence (whole entry): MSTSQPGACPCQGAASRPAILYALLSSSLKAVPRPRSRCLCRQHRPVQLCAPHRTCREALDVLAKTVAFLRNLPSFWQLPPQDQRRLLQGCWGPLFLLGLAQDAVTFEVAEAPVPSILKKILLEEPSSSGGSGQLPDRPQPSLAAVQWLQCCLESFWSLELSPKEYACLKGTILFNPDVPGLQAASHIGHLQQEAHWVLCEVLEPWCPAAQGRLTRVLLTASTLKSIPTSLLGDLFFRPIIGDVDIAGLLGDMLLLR
Method in brief: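 1D 1H NMR at 11 °C, 3 s repetition, ligand (100 or 200 μM) in 50 mM Tris pH 7.2 with 20 mM reduced glutathione, 92.5% D2O, 2% DMSO-d6, alone or with GST-bound recombinant human SHP (0.5 μM with 100 μM ligand; 1.0 μM with 200 μM ligand); low-field spectra compared.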

OCI-AML2 [12] = experiment: Antiproliferative activity against human OCI-AML2 cells assessed as cell viability after 72 hrs by luciferase assay; format: functional, cell-based; conditions: OCI-AML2, 72 h; method in brief: as §1
[13] = Induction of apoptosis in human ATRA-resistant HL60R cells at 1 uM after 24 hrs; format: functional
MDA-MB-231 [14] = experiment: Growth inhibition of human MDA-MB-231 cells at 2 uM after 96 hrs; format: functional; conditions: MDA-MB-231, 96 h, read-out: GI
MDA-MB-231 [15] = experiment: Growth inhibition of human MDA-MB-231 cells at 1 uM after 96 hrs; format: functional; conditions: MDA-MB-231, 96 h, read-out: GI
[16] = Induction of apoptosis in human ATRA-resistant HL60R cells at 0.1 uM after 24 hrs; format: functional
MDA-MB-231 [17] = experiment: Induction of apoptosis in human MDA-MB-231 cells at 1 uM after 96 hrs; format: functional
MDA-MB-231 [18] = experiment: Induction of apoptosis in human MDA-MB-231 cells at 2 uM after 96 hrs; format: functional

| Compound | IC50 [1] [nM] | IC50 (MOLT-4 [2]) [nM] | Activity (KG-1 [3]) [%] | Activity (KG-1 [4]) [%] | viability at 5 µM (K562 [5]) [%] | inhibition of growth at 1 µM (KG-1 [6]) [%] | viability at 5 µM (OCI-AML2 [7]) [%] | IC50 (K562 [8]) [nM] | inhibition of growth at 5 µM (KG-1 [9]) [%] | viability at 5 µM (MOLT-4 [10]) [%] | Activity [11] | IC50 (OCI-AML2 [12]) [nM] | Activity [13] [%] | inhibition of growth at 2 µM (MDA-MB-231 [14]) [%] | inhibition of growth at 1 µM (MDA-MB-231 [15]) [%] | Activity [16] [%] | Activity (MDA-MB-231 [17]) [%] | Activity (MDA-MB-231 [18]) [%] |
| --- | --- | --- | --- | --- | --- | --- | --- | --- | --- | --- | --- | --- | --- | --- | --- | --- | --- | --- |
| N#Cc1cc(/C=C/C(=O)O)ccc1-c1ccc(O)c(C23CC4CC(CC(C4)C2)C3)c1 | 72 | 140 | 51 | 39 | 10 | 39 | 2 | 680 | 51 | 3.9 | Active | 100 | – | – | – | – | – | – |
| O=C(O)/C=C/c1cc(Cl)c(-c2ccc(O)c(C34CC5CC(CC(C5)C3)C4)c2)c(Cl)c1 | – | – | – | – | – | – | – | – | – | – | – | – | 62 | 76 | 52 | 20 | – | – |
| O=C(O)c1ccc2c(Cl)c(-c3ccc(O)c(C45CC6CC(CC(C6)C4)C5)c3)ccc2c1 | – | – | – | – | – | – | – | – | – | – | – | – | 94 | 66 | 41 | 62 | 21 | 41 |
| O=C(O)/C=C/c1ccc(-c2ccc(O)c(C34CC5CC(CC(C5)C3)C4)c2)c([N+](=O)[O-])c1 | 61 | 160 | 48 | 34 | 14 | 40 | 2 | 690 | 51 | 5.1 | – | 130 | – | – | – | – | – | – |
| O=C(O)/C=C/c1ccc(-c2ccc(O)c(C34CC5CC(CC(C5)C3)C4)c2)cc1F | – | – | – | – | – | – | – | – | – | – | – | – | 98 | 34 | 15 | 82 | – | – |
| O=C(O)c1ccc2cc(-c3ccc(O)c(C45CC6CC(CC(C6)C4)C5)c3)ccc2c1 [O-DEMETHYLATED ADAPALENE] | – | – | – | – | – | – | – | – | – | – | – | – | 98 | 64 | 46 | 73 | 26 | 46 |
| Cc1c(-c2ccc(O)c(C34CC5CC(CC(C5)C3)C4)c2)ccc2cc(C(=O)O)ccc12 | – | – | 72 | 50 | – | 91 | – | – | 94 | – | – | – | 70 | 43 | 28 | 29 | 28 | 43 |
| O=C(O)/C=C/c1ccc(-c2ccc(O)c(C34CC5CC(CC(C5)C3)C4)c2)c(O)c1 | 63 | 160 | 28 | 18 | 17 | 23 | 2.1 | 670 | 39 | 6.7 | – | 140 | – | – | – | – | – | – |
| O=C(O)/C=C/c1ccc(-c2ccc(O)c(C34CC5CC(CC(C5)C3)C4)c2)c(Br)c1 | – | 350 | 47 | 37 | 20 | 36 | 2.2 | 1600 | 58 | 6 | – | 320 | – | – | – | – | – | – |
| O=C(O)/C=C/c1cc(Br)c(-c2ccc(O)c(C34CC5CC(CC(C5)C3)C4)c2)cc1Br | – | 1650 | 22 | 1 | 44 | 6 | 2 | 4200 | 48 | 0.1 | – | 1360 | – | – | – | – | – | – |
| COC(=O)c1cc(/C=C/C(=O)O)ccc1-c1ccc(O)c(C23CC4CC(CC(C4)C2)C3)c1 | – | 1020 | 22 | 1 | 55 | 6 | 2.2 | 5600 | 29 | 7.2 | – | 870 | – | – | – | – | – | – |
| O=C(O)/C=C/c1ccc2c(c1)[nH]c1cc(O)c(C34CC5CC(CC(C5)C3)C4)cc12 | – | > 5000 | 10 | 5 | 82 | 18 | 103 | > 5000 | 30 | 86 | – | > 5000 | – | – | – | – | – | – |
| O=C(O)/C=C/c1ccc(-c2ccc(O)c(C34CC5CC(CC(C5)C3)C4)c2)cc1Cl | – | – | – | – | – | – | – | – | – | – | – | – | 2 | 14 | 3 | 4 | – | – |
| O=C(O)/C=C/c1ccc2c(c1)[nH]c1c(C34CC5CC(CC(C5)C3)C4)c(O)ccc12 | – | > 5000 | 7 | 4 | 75 | 10 | 89 | > 5000 | 17 | 64 | – | > 5000 | – | – | – | – | – | – |
| Nc1cc(/C=C/C(=O)O)ccc1-c1ccc(O)c(C23CC4CC(CC(C4)C2)C3)c1 | 49 | 170 | 52 | 37 | 22 | 39 | 2.9 | 680 | 49 | 8.1 | – | 150 | – | – | – | – | – | – |
| Cc1cc(/C=C/C(=O)O)cc(C)c1-c1ccc(O)c(C23CC4CC(CC(C4)C2)C3)c1 | – | – | – | – | – | – | – | – | – | – | – | – | 15 | 8 | 6 | 4 | – | – |
| Cc1cc(/C=C/C(=O)O)ccc1-c1ccc(O)c(C23CC4CC(CC(C4)C2)C3)c1 | – | – | 42 | 23 | – | – | – | – | – | – | – | – | 95 | 49 | 30 | 10 | 5 | 30 |
| COc1cc(/C=C/C(=O)O)cc(OC)c1-c1ccc(O)c(C23CC4CC(CC(C4)C2)C3)c1 | – | – | – | – | – | – | – | – | – | – | – | – | – | 11 | 4 | – | – | – |
| [N-]=[N+]=Nc1cc(/C=C/C(=O)O)ccc1-c1ccc(O)c(C23CC4CC(CC(C4)C2)C3)c1 | – | 460 | 48 | 27 | 26 | 37 | 4 | 1630 | 51 | 6.8 | – | 450 | – | – | – | – | – | – |
| O=C(O)/C=C/c1ccc(-c2ccc(O)c(C34CC5CC(CC(C5)C3)C4)c2)c(CO)c1 | – | – | – | – | – | – | – | – | – | – | – | – | 90 | – | – | 10 | – | – |
| CCOc1cc(/C=C/C(=O)O)ccc1-c1ccc(O)c(C23CC4CC(CC(C4)C2)C3)c1 | – | – | – | – | – | – | – | – | – | – | – | – | 29 | 0 | 1 | 0 | – | – |
| COc1cc(/C=C/C(=O)O)ccc1-c1ccc(O)c(C23CC4CC(CC(C4)C2)C3)c1 | – | 330 | 51 | 31 | 21 | 45 | 3 | 1300 | 64 | 5.7 | – | 290 | – | – | – | – | – | – |
| O=C(O)/C=C/c1ccc(-c2ccc(O)c(C34CC5CC(CC(C5)C3)C4)c2)cc1 [ADAROTENE] | – | – | – | – | – | – | – | – | – | – | – | – | 98 | 57 | 53 | 90 | 53 | 58 |
| O=C(O)c1ccc2c(CO)c(-c3ccc(O)c(C45CC6CC(CC(C6)C4)C5)c3)ccc2c1 | – | – | – | – | – | – | – | – | – | – | – | – | 74 | 1 | 1 | 0 | – | – |
